Results as given in ChEMBL document CHEMBL2321795, “Solubility-driven optimization of (pyridin-3-yl) benzoxazinyl-oxazolidinones leading to a promising antibacterial agent” (J Med Chem, 2013).
Values after ≈ are worked out from the molar mass of the structure shown.

What was measured:
[1] = tested on: Staphylococcus epidermidis; test: Antibacterial activity against methicillin-sensitive Staphylococcus epidermidis after 16 hrs by NCCLS agar dilution method; format: functional
Method in brief: (§1)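 Agar dilution MIC. Stocks were 320 μg/mL in 50% aqueous DMSO, 2-fold serially diluted in sterile water, then diluted 10-fold into Mueller–Hinton agar to give 16–0.03125 μg/mL final. Organisms were grown in MH broth at 35 °C for 8 h and adjusted to 0.5 McFarland. They were spotted onto drug-containing plates with a multipoint inoculator and incubated at 35 °C for 16 h. Linezolid was the positive control.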

[2] = tested on: Streptococcus pneumoniae; test: Antibacterial activity against penicillin-resistant Streptococcus pneumoniae after 16 hrs by NCCLS agar dilution method; format: functional; method in brief: as §1
[3] = target: hERG (KCNH2) (Homo sapiens, UniProt Q12809); test: Inhibition of human ERG at 30 uM relative to control
[4] = tested on: Staphylococcus epidermidis; test: Antibacterial activity against linezolid-resistant Staphylococcus epidermidis after 16 hrs by NCCLS agar dilution method; format: functional; method in brief: as §1
[5] = tested on: Staphylococcus aureus; test: Antibacterial activity against Staphylococcus aureus ATCC 29213 after 16 hrs by NCCLS agar dilution method; format: functional; conditions: ATCC 29213, 16 h; method in brief: as §1
[6] = tested on: Staphylococcus aureus; test: Antibacterial activity against methicillin-sensitive Staphylococcus aureus after 16 hrs by NCCLS agar dilution method; format: functional; method in brief: as §1
[7] = tested on: Enterococcus faecalis; test: Antibacterial activity against linezolid-resistant Enterococcus faecalis after 16 hrs by NCCLS agar dilution method; format: functional; method in brief: as §1
[8] = tested on: Enterococcus faecalis; test: Antibacterial activity against Enterococcus faecalis after 16 hrs by NCCLS agar dilution method; format: functional
Method in brief: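 Agar dilution MIC per NCCLS, 6 E. faecalis strains. Stock was 320 μg/mL in 50% water/DMSO, serially 2-fold diluted in sterile water, then 10-fold into Mueller–Hinton agar to give 16–0.03125 μg/mL final. Inocula came from MH broth cultures grown 8 h at 35 °C, adjusted to 0.5 McFarland and spotted by multipoint inoculator. Plates were read after 16 h at 35 °C.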

[9] = tested on: Staphylococcus aureus; test: Antibacterial activity against methicillin-resistant Staphylococcus aureus after 16 hrs by NCCLS agar dilution method; format: functional; method in brief: as §1
[10] = tested on: Staphylococcus epidermidis; test: Antibacterial activity against methicillin-resistant Staphylococcus epidermidis after 16 hrs by NCCLS agar dilution method; format: functional; method in brief: as §1
[11] = tested on: Enterococcus faecium; test: Antibacterial activity against linezolid-resistant Enterococcus faecium after 16 hrs by NCCLS agar dilution method; format: functional; method in brief: as §1
[12] = tested on: Staphylococcus aureus; test: Antibacterial activity against linezolid-resistant Staphylococcus aureus after 16 hrs by NCCLS agar dilution method; format: functional; method in brief: as §1
[13] = Aqueous solubility of the compound; conditions: aqueous (not further specified)
[14] = Tmax in Sprague-Dawley rat at 10 mg/kg, po by LC-MS analysis; format: ADME, organism-based; set-up: dose 10 mg/kg, route oral; conditions: in vivo
Method in brief: (§2)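 Rats were dosed orally or by intravenous injection. For prodrugs, all parameters were based on the active parent antibacterial detected in plasma, and each prodrug dose was also given as an equivalent parent dose. Parameters were Cmax, Tmax, elimination T1/2, AUC from the concentration–time curve, clearance and oral bioavailability F.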

[15] = Elimination half life in Sprague-Dawley rat at 10 mg/kg, po by LC-MS analysis; format: ADME, organism-based; set-up: dose 10 mg/kg, route oral; conditions: in vivo, read-out: beta t1/2 (converted); method in brief: as §2
[16] = Cmax in Sprague-Dawley rat at 10 mg/kg, po by LC-MS analysis; format: ADME, organism-based; set-up: dose 10 mg/kg, route oral; conditions: in vivo; method in brief: as §2
[17] = AUC in Sprague-Dawley rat at 10 mg/kg, po by LC-MS analysis; format: ADME, organism-based, Plasma; set-up: dose 10 mg/kg, route oral; conditions: Sprague-Dawley, plasma; method in brief: as §2
[18] = tested on: Staphylococcus aureus; test: Antibacterial activity against methicillin-sensitive Staphylococcus aureus ATCC 19636 infected in po dosed systemic infection mouse model administered 1 hr post infection measured after 48 hrs; format: functional; conditions: ATCC 19636, po
Method in brief: (§3)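 Female ICR mice weighing 20–22 g, six per group, received 0.5 mL of 10⁷–10⁸ CFU/mL S. aureus intraperitoneally as a lethal systemic challenge. Dosing was oral or intravenous 1 h post-infection at 2.5, 5, 10 and 20 mg/kg, with linezolid as comparator.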

[19] = tested on: Staphylococcus aureus; test: Antibacterial activity against methicillin-sensitive Staphylococcus aureus ATCC 19636 infected in iv dosed systemic infection mouse model administered 1 hr post infection measured after 48 hrs; format: functional; conditions: ATCC 19636, iv; method in brief: as §3
[20] = Elimination half life in Sprague-Dawley rat at 10 mg/kg, iv by LC-MS analysis; format: ADME, organism-based; set-up: dose 10 mg/kg, route intravenous; conditions: in vivo, read-out: beta t1/2 (converted); method in brief: as §2
[21] = AUC in Sprague-Dawley rat at 10 mg/kg, iv by LC-MS analysis; format: ADME, organism-based; set-up: dose 10 mg/kg, route intravenous; conditions: plasma
Method in brief: (§4)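 Rats dosed orally or by intravenous injection. AUC is the area under the plasma concentration–time curve. For the prodrug entries, all PK values were based on the amount of the active parent antibacterial detected, not the administered prodrug.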

[22] = Oral bioavailability in Sprague-Dawley rat at 15 mg/kg; format: ADME, organism-based; conditions: in vivo; method in brief: as §2
[23] = Cmax in Sprague-Dawley rat at 15 mg/kg, po by LC-MS analysis; format: ADME, organism-based; set-up: dose 15 mg/kg, route oral; conditions: in vivo; method in brief: as §2
[24] = AUC in Sprague-Dawley rat at 15 mg/kg, po by LC-MS analysis; format: ADME, organism-based; set-up: dose 15 mg/kg, route oral; conditions: plasma; method in brief: as §4
[25] = Clearance in Sprague-Dawley rat at 10 mg/kg, iv by LC-MS analysis; format: ADME, organism-based; set-up: dose 10 mg/kg, route intravenous; conditions: in vivo; method in brief: as §2
[26] = Elimination half life in Sprague-Dawley rat at 15 mg/kg, po by LC-MS analysis; format: ADME, organism-based; set-up: dose 15 mg/kg, route oral; conditions: in vivo, read-out: beta t1/2 (converted); method in brief: as §2
[27] = Tmax in Sprague-Dawley rat at 15 mg/kg, po by LC-MS analysis; format: ADME, organism-based; set-up: dose 15 mg/kg, route oral; conditions: in vivo; method in brief: as §2
[28] = Oral bioavailability in Sprague-Dawley rat at 10 mg/kg; format: ADME, organism-based; conditions: Sprague-Dawley, in vivo; method in brief: as §2
[29] = target: Voltage-gated inwardly rectifying potassium channel KCNH2 (Homo sapiens, UniProt Q12809)
[30] = tested on: Staphylococcus aureus; test: Antibacterial activity against methicillin-resistant Staphylococcus aureus ATCC 33591 infected in po dosed systemic infection mouse model administered 1 hr post infection measured after 24 hrs; format: functional; conditions: ATCC 33591, po
Method in brief: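 Female ICR mice, 23–25 g, made neutropenic with cyclophosphamide ip, 150 mg/kg 4 days and 100 mg/kg 2 days before infection. Infected ip with about 0.5 mL of 10⁶ CFU/mL MRSA. Oral dosing 1 h post-infection at 5, 10, 20 and 40 mg/kg, with linezolid as control. ED₅₀ (dose treating 50% of infections) by Reed–Muench and Hill equation, 24 h after treatment.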

[31] = Mean resident time in Staphylococcus aureus systemic infection mouse model at 2.5 to 20 mg/kg, iv; format: ADME, organism-based; set-up: dose 2.5-20 mg/kg, route intravenous; conditions: in vivo

Sequence of Voltage-gated inwardly rectifying potassium channel KCNH2 (Q12809 whole entry): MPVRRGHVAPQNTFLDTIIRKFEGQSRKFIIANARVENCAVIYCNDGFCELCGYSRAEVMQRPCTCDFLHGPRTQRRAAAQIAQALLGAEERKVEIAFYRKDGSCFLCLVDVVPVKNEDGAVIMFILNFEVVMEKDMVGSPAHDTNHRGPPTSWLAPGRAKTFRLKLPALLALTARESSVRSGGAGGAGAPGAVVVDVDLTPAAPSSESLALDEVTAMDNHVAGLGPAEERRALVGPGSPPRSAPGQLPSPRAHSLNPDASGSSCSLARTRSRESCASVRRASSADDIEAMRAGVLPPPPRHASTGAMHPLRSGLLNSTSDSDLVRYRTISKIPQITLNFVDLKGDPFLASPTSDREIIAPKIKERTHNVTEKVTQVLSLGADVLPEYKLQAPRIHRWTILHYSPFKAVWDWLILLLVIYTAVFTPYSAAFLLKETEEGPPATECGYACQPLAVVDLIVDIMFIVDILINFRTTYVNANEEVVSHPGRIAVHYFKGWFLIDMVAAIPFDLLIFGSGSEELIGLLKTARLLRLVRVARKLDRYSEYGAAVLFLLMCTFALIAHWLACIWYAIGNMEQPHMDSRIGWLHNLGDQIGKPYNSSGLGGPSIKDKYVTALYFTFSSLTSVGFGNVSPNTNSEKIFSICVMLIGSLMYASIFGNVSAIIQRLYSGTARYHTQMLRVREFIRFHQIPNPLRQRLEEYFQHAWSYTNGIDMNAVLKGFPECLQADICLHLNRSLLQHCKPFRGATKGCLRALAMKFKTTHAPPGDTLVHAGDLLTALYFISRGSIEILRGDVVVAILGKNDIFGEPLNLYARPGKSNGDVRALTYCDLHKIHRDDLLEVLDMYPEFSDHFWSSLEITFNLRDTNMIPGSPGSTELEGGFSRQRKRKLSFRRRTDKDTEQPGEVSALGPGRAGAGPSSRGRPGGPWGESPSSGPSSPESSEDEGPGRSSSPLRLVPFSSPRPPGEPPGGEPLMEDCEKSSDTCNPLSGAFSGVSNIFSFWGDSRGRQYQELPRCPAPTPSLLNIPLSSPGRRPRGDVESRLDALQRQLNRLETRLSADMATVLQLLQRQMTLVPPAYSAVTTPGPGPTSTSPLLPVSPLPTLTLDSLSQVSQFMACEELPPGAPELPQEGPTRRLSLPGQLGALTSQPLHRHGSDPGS
Sequence of hERG (KCNH2) (Q12809 whole entry): as above

SMILES	MIC [1] [mg/L]	MIC [6] [mg/L]	MIC [9] [mg/L]	MIC [10] [mg/L]	Tmax [14] [h]	half-life [15] [h]	Cmax [16] [µg/mL]	AUC [17] [µg·h/mL]	half-life [20] [h]	AUC [21] [µg·h/mL]	clearance [25] [L/h/kg]	also measured
C[C@@H](O)C(=O)c1ccc(-c2ccc3c(c2)OC[C@H]2[C@H](CO)OC(=O)N32)cn1	0.125 (≈ 0.338 µM)	0.25 (≈ 0.675 µM)	0.125 (≈ 0.338 µM)	0.125 (≈ 0.338 µM)	–	–	–	–	–	–	–	MIC [2]: 0.25 mg/L (≈ 0.675 µM); inhibition at 30 µM [3]: 18.4%; MIC [4]: 4 mg/L (≈ 10.8 µM); MIC [5]: 0.25 mg/L (≈ 0.675 µM); MIC [7]: 4 mg/L (≈ 10.8 µM); MIC [8]: 1 mg/L (≈ 2.7 µM); MIC [11]: 4 mg/L (≈ 10.8 µM); MIC [12]: 8 mg/L (≈ 21.6 µM)
N#Cc1ccc(-c2ccc3c(c2)OC[C@H]2[C@H](COP(=O)([O-])[O-])OC(=O)N32)cn1.[Na+].[Na+]	–	–	–	–	1.31	3.17	0.0152	0.0811	–	–	–	solubility [13]: 15 mg/mL
CC(=O)NC[C@H]1CN(c2ccc(N3CCOCC3)c(F)c2)C(=O)O1 [LINEZOLID]	1 (≈ 2.96 µM)	1 (≈ 2.96 µM)	1 (≈ 2.96 µM)	2 (≈ 5.93 µM)	–	–	–	–	–	–	–	ED50 [18]: 8.28 mg/kg; MIC [4]: 8 mg/L (≈ 23.7 µM); MIC [5]: 1 mg/L (≈ 2.96 µM); ED50 [19]: 7.07 mg/kg; MIC [11]: 16 mg/L (≈ 47.4 µM); MIC [12]: > 8 mg/L
N=C(N)NCCC[C@H](N)C(=O)O.N=C(N)NCCC[C@H](N)C(=O)O.O=C1OC(COP(=O)(O)O)CN1c1ccc(-c2ccc3c(c2)OC[C@H]2[C@H](CO)OC(=O)N32)cn1 (stereo partly drawn)	–	–	–	–	–	–	–	–	0.26	1.8	2.78	bioavailability [22]: 32.6%; Cmax [23]: 0.416 µg/mL; AUC [24]: 0.914 µg·h/mL; half-life [26]: 1.45 h; Tmax [27]: 0.25 h
CN1C[C@@H](c2ccc(-c3ccc4c(c3)OC[C@H]3[C@H](COP(=O)(O)O)OC(=O)N43)cn2)OC1=O.N=C(N)NCCC[C@H](N)C(=O)O.N=C(N)NCCC[C@H](N)C(=O)O	–	–	–	–	0.38	3.88	0.17	0.523	9.43	1.45	3.37	bioavailability [28]: 34.8%
CC(=O)NC[C@@H]1OC(=O)N2c3ccc(-c4ccc(C#N)nc4)cc3OC[C@@H]12	–	–	–	–	–	–	–	–	–	–	–	IC50 [29]: 2.78 µM
CN1C[C@@H](c2ccc(-c3ccc4c(c3)OC[C@H]3[C@H](COP(=O)([O-])[O-])OC(=O)N43)cn2)OC1=O.[Na+].[Na+]	–	–	–	–	0.44	4.61	0.524	1.67	4.88	3.17	2.42	ED50 [18]: 6.65 mg/kg; solubility [13]: 227 mg/mL; bioavailability [28]: 52.5%; ED50 [30]: 5 mg/kg; ED50 [19]: 14.2 mg/kg; MRT [31]: 1.25 h
CC(=O)c1ccc(-c2ccc3c(c2)OC[C@H]2[C@H](CO)OC(=O)N32)cn1	4 (≈ 11.8 µM)	2 (≈ 5.88 µM)	2 (≈ 5.88 µM)	4 (≈ 11.8 µM)	–	–	–	–	–	–	–	MIC [2]: 8 mg/L (≈ 23.5 µM); MIC [8]: 2 mg/L (≈ 5.88 µM)
